Broadly, the Ki is the dissociation constant of the complex between target and ligand, obtained from inhibition or displacement. Broadly, the microsomal CLint is the capacity of the preparation to metabolise the compound, expressed as a volume cleared per time. A higher microsomal CLint goes with faster metabolism. In general, Papp refers to the rate of passage across a membrane or cell layer, normalised by area and donor concentration. The logD is the decadic logarithm of the distribution of all forms, ionised or not, between an organic phase and buffer at a given pH. A lower logD goes with a more hydrophilic compound. The term AUC(0-t) denotes exposure summed from dosing to a finite time, without extrapolation to infinity. A lower AUC(0-t) goes with less exposure. The term bioavailability denotes dose-corrected exposure relative to a reference, in per cent. Higher therefore signals much systemic uptake. Usually Cmax stands for the highest concentration seen after dosing. Usually Tmax stands for the time at which the peak concentration occurs. Broadly, the half-life is how long it takes for the measured level to halve. A higher half-life goes with slow decline. For orientation: clearance means a measure of how efficiently the substance is removed, as volume per time. A higher clearance goes with a high capacity for elimination. As usually defined, the IC50 is the point on the concentration scale where inhibition reaches its midpoint. High values mean lower potency, low ones higher potency.

In data set [1] the target is T1, Prostaglandin D2 receptor 2 (Homo sapiens, UniProt Q9Y5Y4).
T1 sequence (Q9Y5Y4 whole entry): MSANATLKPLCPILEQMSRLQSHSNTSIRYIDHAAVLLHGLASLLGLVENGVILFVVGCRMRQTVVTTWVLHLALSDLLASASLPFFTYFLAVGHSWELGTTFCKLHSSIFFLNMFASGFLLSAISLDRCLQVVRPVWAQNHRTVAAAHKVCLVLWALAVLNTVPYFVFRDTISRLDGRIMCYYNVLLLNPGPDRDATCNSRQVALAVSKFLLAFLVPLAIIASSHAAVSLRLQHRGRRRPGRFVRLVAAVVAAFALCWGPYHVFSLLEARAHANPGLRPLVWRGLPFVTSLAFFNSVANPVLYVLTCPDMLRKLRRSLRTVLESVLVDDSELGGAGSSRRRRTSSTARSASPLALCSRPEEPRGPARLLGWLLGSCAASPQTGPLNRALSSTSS
The data set is described as follows: Displacement of [3H]PGD2 from human CRTH2 receptor expressed in CHO cells. It counts as cell-based. In outline:
(§1)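 Scintillation proximity competition assay: 2–5 µg human or mouse CRTH2 membranes (nitrogen-cavitation, differential centrifugation) with WGA-SPA beads and 1.5 nM [3H]PGD2 in 10 mM HEPES/KOH pH 7.4, 10 mM MnCl2, protease inhibitors, 1% Me2SO, 90 min shaking at room temperature. Nonspecific binding with 1 µM PGD2. Ki by Cheng–Prusoff, mean of ≥3 independent experiments.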

The target in data set [2] is T2, Prostaglandin D2 receptor 2 (Mus musculus, UniProt Q9Z2J6).
T2 sequence (Q9Z2J6 whole entry): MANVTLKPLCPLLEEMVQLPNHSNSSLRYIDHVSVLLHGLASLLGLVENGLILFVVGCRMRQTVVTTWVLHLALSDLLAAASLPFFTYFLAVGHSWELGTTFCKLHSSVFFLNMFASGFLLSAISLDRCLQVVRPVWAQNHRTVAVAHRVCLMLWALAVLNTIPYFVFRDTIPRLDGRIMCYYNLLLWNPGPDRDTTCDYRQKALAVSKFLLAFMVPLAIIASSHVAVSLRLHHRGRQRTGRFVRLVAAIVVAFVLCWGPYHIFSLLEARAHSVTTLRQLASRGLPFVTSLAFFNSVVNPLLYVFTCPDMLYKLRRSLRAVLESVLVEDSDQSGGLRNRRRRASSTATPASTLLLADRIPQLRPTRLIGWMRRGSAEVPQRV
The data set is described as follows: Displacement of [3H]PGD2 from mouse CRTH2 receptor expressed in HEK293 cells. It counts as cell-based. Summed up: as §1
For orientation: Loss of bound radioactivity is the signal in a displacement assay; it reports binding, not function.

Data set [3] is described as follows: Intrinsic clearance per mg of protein in human liver microsomes at 3 uM. The format is ADME, Microsome. Summed up: (§2)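 Rat or human liver microsomes (0.5 mg/mL final) in 0.1 M phosphate pH 7.4 with 3 µM compound (1% DMSO), preincubated at 37 °C, started with 1 mM NADPH. Quenched with cold acetonitrile at 0, 15, 30, 45 min; LC/MS-MS of compound disappearance gives intrinsic clearance.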
A general note: Liver microsomes are vesicles of endoplasmic reticulum, rich in cytochrome P450 enzymes.

Data set [4] in a line: Apparent permeability across human Caco-2 cell membrane at 10 uM. The format is ADME, cell-based. In outline: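 Caco-2 monolayers grown 21 days on Transwell filters; TEER above 800 ohm·cm² required. 10 µM test compound in HBSS added apically (A to B) or basolaterally (B to A), 2 h at 37 °C. Both compartments sampled, analysed by LC/MS-MS.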
A short description of data set [5]: Lipophilicity, log D of the compound. The format is physicochemical. The note with it: octanol/water.
Data set [6] is described as follows: AUC (0 to last t) in rat at 1 mg/kg, iv. On the set-up: time 0 - last, dose 1 mg/kg, route intravenous. As to conditions: plasma. It counts as ADME, organism-based. Summed up:
(§3)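 Male Sprague–Dawley or Janvier rats, three per route, dosed by oral gavage or iv bolus. Serial blood drawn through an indwelling carotid catheter up to 24 h post dose. Plasma pooled by time point, analysed by LC-MS/MS; non-compartmental analysis.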

Data set [7] can be described thus: AUC (0 to last t) in rat at 5 mg/kg, po. It counts as ADME, organism-based. Also noted: time 0 - last, dose 5 mg/kg, route oral. The note with it: plasma. In outline:
as §3

The nature of data set [8]: Oral bioavailability in rat at 5 mg/kg. The format is ADME, organism-based. As to conditions: in vivo. Summed up: as §3
The nature of data set [9]: Cmax in rat at 1 mg/kg, iv. It counts as ADME, organism-based. Also noted: dose 1 mg/kg, route intravenous. As to conditions: in vivo. Summed up:
as §3

Data set [10] in a line: Cmax in rat at 5 mg/kg, po. The format is ADME, organism-based. Also noted: dose 5 mg/kg, route oral. As to conditions: in vivo. In outline: as §3
Data set [11] can be described thus: Tmax in rat at 1 mg/kg, iv. It counts as ADME, organism-based. Also noted: dose 1 mg/kg, route intravenous. As to conditions: in vivo. Summed up: as §3
Data set [12] in a line: Tmax in rat at 5 mg/kg, po. The format is ADME, organism-based. On the set-up: dose 5 mg/kg, route oral. As to conditions: in vivo. In outline:
as §3

Data set [13] is described as follows: Half life in rat at 1 mg/kg, iv. The format is ADME, organism-based. On the set-up: dose 1 mg/kg, route intravenous. As to conditions: in vivo. In outline: as §3
Data set [14] in a line: Half life in rat at 5 mg/kg, po. The format is ADME, organism-based. Also noted: dose 5 mg/kg, route oral. As to conditions: in vivo. In outline: as §3
A short description of data set [15]: Clearance in rat at 1 mg/kg, iv. As to conditions: in vivo. Also noted: dose 1 mg/kg, route intravenous. The format is ADME, organism-based. Summed up: as §3
Data set [16] can be described thus: Volume of distribution at steady state in rat at 1 mg/kg, iv. The format is ADME, organism-based. On the set-up: dose 1 mg/kg, route intravenous. As to conditions: in vivo, read-out: Vdss. In outline:
as §3

Data set [17] can be described thus: Intrinsic clearance per mg of protein in rat liver microsomes at 3 uM. It counts as ADME, Microsome. In outline: as §2
The target of data set [18] is T1, Prostaglandin D2 receptor 2. The data set is described as follows: Antagonist activity at human CRTH2 receptor expressed in CHO cell membrane by [35S]GTP-gamma-S binding assay. The format is functional, cell membranes. Summed up: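 [35S]GTPγS binding at 30 °C on 10 µg human CRTH2 membranes in 20 mM HEPES/KOH pH 7.4, 10 mM MgCl2, 10 µg/mL saponin, 3 µM GDP, 150 mM NaCl, 2% Me2SO. PGD2 preincubation 10 min (antagonist mode: 80 nM PGD2), then 0.15 nM [35S]GTPγS for 30 min. Nonspecific binding with 10 µM GTPγS; stopped by centrifugation, scintillation counting.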

Data set [19] deals with T3, Prostaglandin D2 receptor (Homo sapiens, UniProt Q13258).
T3 sequence (Q13258 whole entry): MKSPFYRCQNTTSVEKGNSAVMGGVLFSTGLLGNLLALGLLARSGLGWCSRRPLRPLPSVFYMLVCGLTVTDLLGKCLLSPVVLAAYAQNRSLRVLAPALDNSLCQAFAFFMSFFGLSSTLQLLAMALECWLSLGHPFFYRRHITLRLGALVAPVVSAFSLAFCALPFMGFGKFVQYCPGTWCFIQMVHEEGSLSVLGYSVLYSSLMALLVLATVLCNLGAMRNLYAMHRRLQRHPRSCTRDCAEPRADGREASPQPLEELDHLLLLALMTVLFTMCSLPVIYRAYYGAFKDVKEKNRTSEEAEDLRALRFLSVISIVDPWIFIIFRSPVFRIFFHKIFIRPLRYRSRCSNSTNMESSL
The data set is described as follows: Inhibition of prostaglandin D2 receptor.

In data set [20] the target is Prostaglandin E2 receptor EP2 subtype (Homo sapiens, UniProt P43116). The data set is described as follows: Inhibition of prostanoid EP2 receptor.
Data set [21] can be described thus: Inhibition of prostanoid EP3 receptor.
The nature of data set [22]: Inhibition of prostanoid EP4 receptor.
A short description of data set [23]: Inhibition of prostanoid FP receptor.

Prostaglandin E2 receptor EP2 subtype, sequence (P43116 whole entry): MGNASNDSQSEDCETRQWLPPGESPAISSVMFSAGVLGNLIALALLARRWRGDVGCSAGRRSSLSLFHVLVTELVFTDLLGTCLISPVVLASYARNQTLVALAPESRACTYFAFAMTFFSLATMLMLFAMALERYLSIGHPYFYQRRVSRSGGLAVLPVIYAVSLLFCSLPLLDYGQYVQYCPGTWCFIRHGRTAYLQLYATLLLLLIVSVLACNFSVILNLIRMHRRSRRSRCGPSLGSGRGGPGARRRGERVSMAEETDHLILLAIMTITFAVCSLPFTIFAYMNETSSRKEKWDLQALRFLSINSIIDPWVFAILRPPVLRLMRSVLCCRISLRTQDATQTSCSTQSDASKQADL

`O=C(O)CN1C(=O)C2(CC(=O)N(Cc3cc(Cl)ccc3F)C2)c2cc(Cl)ccc21` (single isomer, unassigned; form 1): the Ki in data set [1] amounted to 0.013 µM; in data set [2], 0.088 µM. In addition, the microsomal CLint at 3 µM in data set [3] was 3 µL/min/mg. Besides, in [4], the Papp at 10 µM amounted to 1.8 ×10⁻⁶ cm/s. The logD in data set [5] was -0.4. Moreover, the AUC(0-t) stood at 1390 ng·h/mL in data set [6] and 319 ng·h/mL in [7]. For the same compound, the bioavailability in [8] was determined as 5%. Besides, the Cmax amounted to 5060 ng/mL in data set [9] and 55 ng/mL in data set [10]. The Tmax in data set [11] is 0 h; in data set [12] it was 1.5 h. The results for the half-life in data set [13] and in data set [14] were 0.9 h and 8 h, respectively. This compound had a clearance in [15] of 11.7 mL/min/kg. For the same compound, the Vd in [16] was 0.3 L/kg.

In turn, `COc1cccc(CN2C(=O)C[C@]3(C2=O)C(=O)N(CC(=O)O)c2ccc(Cl)cc23)c1` registered an inhibition constant Ki in data set [1] of 0.072 µM. The microsomal CLint at 3 µM is 9 µL/min/mg in data set [3] and 68 µL/min/mg in [17]. In addition, the apparent permeability (Papp) at 10 µM in data set [4] was 0.8 ×10⁻⁶ cm/s.

Turning to `O=C(O)CN1C(=O)[C@@]2(CC(=O)N(Cc3cccc(Cl)c3)C2=O)c2cc(Cl)ccc21`, the Ki in data set [1] stood at 0.023 µM; in [2], 0.033 µM. For the same compound, the IC50 in data set [18] was 0.107 µM; in data set [19], more than 30 µM; in [20], more than 30 µM; in data set [21] it was more than 30 µM; in data set [22], more than 30 µM; in [23], more than 30 µM. For the same compound, the microsomal CLint at 3 µM in data set [3] stood at 3 µL/min/mg; in data set [17], 8 µL/min/mg. The same compound came in with a logD in data set [5] of -0.4.

`O=C(O)CN1C(=O)C2(CC(=O)N(Cc3ccccc3)C2)c2cc(Cl)ccc21` (stereo not drawn): the results for the Ki in data set [1] and in data set [2] were 0.702 µM and 0.48 µM, respectively.

Source of the values: ChEMBL document CHEMBL1145542, “Discovery of a new class of potent, selective, and orally bioavailable CRTH2 (DP2) receptor antagonists for the treatment of allergic inflammatory diseases” (J Med Chem, 2008).
